For assay [1], the species on record is Mus musculus. Kind of assay: The concentration required to decrease the estimate of the minimum fraction of leukemic cells (L1210) of mice that survived treatment to 50%. * indicates cell proliferation was not slowed down at screen concentration 100 mM. Type of assay: functional, organism-based. The gist of the method: (§1)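 Surviving-fraction estimate in L1210 suspension cultures (Fischer's medium) counted daily over 3 days across compound concentrations. The exponential part of each growth curve was extrapolated back to zero time, and the intercept was expressed as a percentage of the initial cell number. The value is the concentration that lowers this minimum surviving fraction to 50%.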

Assay [2] is filed under the species Mus musculus. Kind of assay: Concentration required to decrease the growth rate to 50% of control; cell proliferation was not slowed down at screen concentration 100 mM. It is filed as functional, organism-based. The method in brief: (§2)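 Antiproliferative assay in L1210 murine leukemia or H.Ep.2 human epidermoid carcinoma cells. Cells were counted over time with compound present. Growth rate is the slope of log cell number versus time as a percentage of the control slope. IC50 is the concentration that lowers the growth rate to 50% of control. Values are usually the mean of two concentration–response determinations.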

Assay [3] is filed under the species Mus musculus. Kind of assay: The initial growth rate of cells in the presence at the screen concentration 100 mM in leukemic cells (L1210) of mice. It is filed as functional.
The species named for assay [4] is Mus musculus. Kind of assay: Concentration required to decrease the growth rate to 50% of control. Type of assay: functional, organism-based. The gist of the method:
as §2

Assay [5] is filed under the species Mus musculus. Nature of the assay: The concentration required to decrease the estimate of the minimum fraction of leukemic cells (L1210) of mice that survived treatment to 50%. It is filed as functional, organism-based. The method in brief: as §1
The subject of assay [6] is HEp-2. Kind of assay: The initial growth rate of cells in the presence at the screen concentration 100 mM in human epidermoid carcinoma cells (H.Ep.2). It is filed as functional. The method in brief: (§3)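 H.Ep.2 monolayers were seeded at 2×10^4 cells per flask and switched after 1 day to medium containing compound at the single screen concentration. Duplicate flasks were counted on days 1, 2 and 4. The initial slope of log cell number versus time is given as a percentage of the untreated control slope.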

Assay [7] deals with Mus musculus. Kind of assay: Percent treated to untreated control was measured on Leukemia-bearing mice at the dose of 50 mg/kg. Type of assay: functional. The gist of the method: (§4)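 Mice were inoculated with P388 leukemia cells, and compound was injected once daily on days 1–5 after inoculation at doses of 200 down to 6.25 mg/kg/injection. T/C% is the life span of treated mice divided by that of untreated tumor-bearing control mice, ×100.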

For assay [8], the system named is HEp-2. Nature of the assay: Concentration required to decrease the growth rate to 50% of control on H.Ep.2 cells. Type of assay: functional, cell-based. The following applies: Homo sapiens.
The test system of assay [9] is Mus musculus. Kind of assay: Percent treated to untreated control was measured on Leukemia-bearing mice at the dose of 100 mg/kg. Type of assay: functional. The gist of the method:
as §4

The test system of assay [10] is Mus musculus. Nature of the assay: Percent treated to untreated control was measured on Leukemia-bearing mice at the dose of 25 mg/kg. It is filed as functional.
Assay [11] deals with HEp-2. Nature of the assay: The concentration required to decrease the estimate of the minimum fraction of human epidermoid carcinoma cells that survived treatment to 50% (H.Ep.2). Type of assay: functional, cell-based. The method in brief: (§5)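 Surviving fraction in H.Ep.2 monolayers exposed to compound from day 1 after seeding, with duplicate flasks counted on days 1, 2 and 4. The exponential growth curve was back-extrapolated to zero time, and the intercept was expressed as a percentage of initial cells. The value is the concentration that lowers this minimum surviving fraction to 50%.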

The species named for assay [12] is Mus musculus. Kind of assay: The initial growth rate of cells in the presence at the screen concentration 10 mM in leukemic cells (L1210) of mice. Type of assay: functional.
For assay [13], the species on record is Mus musculus. Nature of the assay: The concentration required to decrease the estimate of the minimum fraction of leukemic cells (L1210) of mice that survived treatment to 50%; cell proliferation was not slowed down at screen concentration 100 mM. It is filed as functional. The method in brief:
as §1

For assay [14], the system named is HEp-2. Nature of the assay: Concentration required to decrease the growth rate to 50% of control on H.Ep.2 cells; cell proliferation was not slowed at the screen concentration 100 mM. It is filed as functional, cell-based, Homo sapiens.
In assay [15] the test system is HEp-2. Nature of the assay: The concentration required to decrease the estimate of the minimum fraction of human epidermoid carcinoma cells that survived treatment to 50% (H.Ep.2); cell proliferation was not slowed down at screen concentration 100 mM. Type of assay: functional, cell-based. The method in brief: as §5
The species entered for assay [16] is Mus musculus. Nature of the assay: The concentration required to decrease the estimate of the minimum fraction of leukemic cells of mice that survived treatment to 50%; no evidence of surviving cell. It is filed as functional, organism-based. The method in brief: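 Minimum surviving fraction was estimated by back-extrapolating the exponential portion of treated-cell growth curves to zero time, as a percentage of the initial cell number. The value is the concentration that lowers this to 50%.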

For assay [17], the species on record is Mus musculus. Kind of assay: The concentration required to decrease the estimate of the minimum fraction of leukemic cells of mice that survived treatment to 50% (L1210); no evidence of survivin cell.
Assay [18] relates to HEp-2. Kind of assay: The initial growth rate of cells in the presence at the screen concentration 10 mM in human epidermoid carcinoma cells (H.Ep.2). Type of assay: functional. The method in brief: as §3
Assay [19] is filed under the species Mus musculus. Kind of assay: The concentration required to decrease the estimate of the minimum fraction of leukemic cells (L1210) of mice that survived treatment to 50%; no evidence of surviving cell. Type of assay: functional, organism-based. The gist of the method: as §1
The test system of assay [20] is Mus musculus. Kind of assay: Percent treated to untreated control was measured on Leukemia-bearing mice at the dose of 6.25 mg/kg. It is filed as functional. The gist of the method: as §4
In assay [21] the test system is Mus musculus. Kind of assay: Percent treated to untreated control was measured on Leukemia-bearing mice at the dose of 12.5 mg/kg. Type of assay: functional. The method in brief: as §4
For assay [22], the species on record is Mus musculus. Kind of assay: Concentration required to decrease the growth rate to 50% of control; cell proliferation was not slowed at the screen concentration 100 mM. Type of assay: functional, organism-based. The method in brief:
as §2

The subject of assay [23] is HEp-2. Nature of the assay: The concentration required to decrease the estimate of the minimum fraction of human epidermoid carcinoma cells that survived treatment to 50% (H.Ep.2); cell proliferation was not slowed at the screen concentration 100 mM. Type of assay: functional, cell-based. The gist of the method:
as §5

The species named for assay [24] is Mus musculus. Kind of assay: The concentration required to decrease the estimate of the minimum fraction of leukemic cells (L1210) of mice that survived treatment to 50%; cell proliferation was not slowed at the screen concentration 100 mM. It is filed as functional. The method in brief: as §1
Assay [25] is filed under the species Mus musculus. Kind of assay: Concentration required to decrease the growth rate to 50% of control; cell proliferation was not slowed down at screen concentration 10 mM. Type of assay: functional, organism-based. The method in brief:
as §2

The species entered for assay [26] is Mus musculus. Nature of the assay: The concentration required to decrease the estimate of the minimum fraction of leukemic cells (L1210) of mice that survived treatment to 50%. * indicates cell proliferation was not slowed down at screen concentration 10 mM. Type of assay: functional. The method in brief: as §1
The species entered for assay [27] is Mus musculus. Kind of assay: Concentration required to decrease the growth rate to 50% of control.; cell proliferation was not slowed down at screen concentration 10 mM. It is filed as functional, organism-based. The gist of the method:
as §2

Each structure is given as a SMILES string.

In the case of `Cc1nc(Cl)nc(Cl)c1[N+](=O)[O-]`, the IC50 entry in the assay filed under Mus musculus [1] and in the assay filed under Mus musculus [2] was “Cell proliferation not slowed” each time. In the assay listed under Mus musculus [3], this compound had a Control of 104%.
`CCN(CC)c1nc(OC)nc(C(Br)Br)c1[N+](=O)[O-]`: the concentration for half-maximal inhibition (IC50) (usually the point on the concentration scale where inhibition reaches its midpoint) in the assay filed under Mus musculus [4] is 5.8 µM; in the assay filed under Mus musculus [5], 5.6 µM. The Control in the assay with HEp-2 [6] and in the assay filed under Mus musculus [3] was 0% each time.
`COc1nc(C(Br)Br)c([N+](=O)[O-])c(N2CCOCC2)n1`: the values for the T/C with Mus musculus [7], in the assay on Mus musculus [9] and with Mus musculus [10] were 101%, 87% and 109%, respectively. The IC50 with HEp-2 [8] was 1.6 µM; in the assay filed under Mus musculus [4], 0.32 µM; in the assay listed under Mus musculus [5], 0.56 µM; with HEp-2 [11], 2.8 µM. Moreover, the Control with HEp-2 [6] and in the assay filed under Mus musculus [3] was 0% throughout.
Consider `COc1nc(C(Br)Br)c([N+](=O)[O-])c(N2CCCC2)n1`, for which the half-inhibitory concentration (IC50) in the assay listed under Mus musculus [4] was 0.9 µM; in the assay filed under Mus musculus [5] it was 1 µM. This compound also came in with a Control in the assay listed under Mus musculus [12] of 0%.
`COc1nc(CO)c([N+](=O)[O-])c(N2CCOCC2)n1`: the half-inhibitory concentration (IC50) result in the assay filed under Mus musculus [13], in the assay with HEp-2 [14], in the assay filed under Mus musculus [2] and with HEp-2 [15] was “Cell proliferation not slowed” each time. Further, the Control in the assay with HEp-2 [6] and in the assay listed under Mus musculus [3] was 100% throughout.
As for `CCOc1nc(OCC)c([N+](=O)[O-])c(C(Br)Br)n1`, the IC50 in the assay listed under Mus musculus [4] is 7.2 µM; in the assay listed under Mus musculus [16] it was “Not Active”. In the assay listed under Mus musculus [3], this compound registered a Control of 0%.
On to `CCOc1nc(C(Br)Br)c([N+](=O)[O-])c(N2CCOCC2)n1`, for which the IC50 was 3.6 µM in the assay filed under Mus musculus [4] and “Not Active” in the assay filed under Mus musculus [17]. The compound further came in with a Control in the assay filed under Mus musculus [3] of 13%.
With `CNc1nc(OC)nc(C(Br)Br)c1[N+](=O)[O-]`, the IC50 in the assay filed under Mus musculus [4] was 2.3 µM; in the assay listed under Mus musculus [5], 2 µM. Also, the Control with HEp-2 [6] and in the assay filed under Mus musculus [3] was 0% in each case.
With `COc1nc(C(Br)Br)c([N+](=O)[O-])c(N2CCCCC2)n1`, the 50% inhibitory concentration (IC50) in the assay listed under Mus musculus [4] was 0.54 µM; in the assay listed under Mus musculus [5], 1.8 µM. In addition, the results for the Control with HEp-2 [18] and in the assay filed under Mus musculus [12] were 36% and 0%, respectively.
Regarding `COc1nc(N)c([N+](=O)[O-])c(C(Br)Br)n1`, the IC50 result is “Not Active” in the assay filed under Mus musculus [19], 1.6 µM with HEp-2 [8], 2 µM in the assay filed under Mus musculus [4] and 3.3 µM in the assay on HEp-2 [11]. The Control in the assay with HEp-2 [6] and in the assay listed under Mus musculus [3] was 0% in each case. Further, the T/C (usually the ratio of treated to control) in the assay on Mus musculus [10] was 91%; with Mus musculus [20], 104%; in the assay with Mus musculus [21], 100%.
On to `COc1nc(C)c([N+](=O)[O-])c(OC)n1`, for which the half-maximal inhibitory concentration (IC50) entry in the assay listed under Mus musculus [22], in the assay on HEp-2 [23], with HEp-2 [14] and in the assay listed under Mus musculus [24] was “Cell proliferation not slowed” throughout. Besides, the Control with HEp-2 [6] is given as 90%; in the assay filed under Mus musculus [3] it was 104%.
Consider `COc1nc(OC)c([N+](=O)[O-])c(C(Br)Br)n1`, for which the half-maximal inhibitory concentration (IC50) in the assay on HEp-2 [8] is 2.5 µM; in the assay filed under Mus musculus [4], 1.9 µM; in the assay filed under Mus musculus [16], “Not Active”; with HEp-2 [11], 2.7 µM. Also, the Control in the assay with HEp-2 [6] and in the assay filed under Mus musculus [3] was 0% throughout.
In the case of `COc1nc(C=P(c2ccccc2)(c2ccccc2)c2ccccc2)c([N+](=O)[O-])c(OC)n1`, the IC50 entry in the assay filed under Mus musculus [25] and in the assay filed under Mus musculus [26] was “Cell proliferation not slowed” throughout. In the assay filed under Mus musculus [12], this compound yielded a Control of 93%.
For `COc1nc(/C=C\N(C)C)c([N+](=O)[O-])c(OC)n1`, the IC50 entry in the assay filed under Mus musculus [27] and in the assay listed under Mus musculus [26] was “Cell proliferation not slowed” in each case. The compound also had a Control in the assay filed under Mus musculus [12] of 87%.
With `COc1nc(CBr)c([N+](=O)[O-])c(OC)n1`, the concentration for half-maximal inhibition (IC50) in the assay filed under Mus musculus [4] is 8 µM; in the assay listed under Mus musculus [5] it was 25 µM. Further, the Control in the assay on HEp-2 [6] and in the assay listed under Mus musculus [3] was 0% in each case.
With `COc1nc(C=O)c([N+](=O)[O-])c(N(C)C)n1`, the IC50 in the assay filed under Mus musculus [4] was 5.9 µM; in the assay listed under Mus musculus [5], 12 µM. The Control in the assay filed under Mus musculus [3] is on record as 0%.
With `CCCOc1nc(C(Br)Br)c([N+](=O)[O-])c(N2CCOCC2)n1`, the IC50 in the assay listed under Mus musculus [4] was 2.3 µM; in the assay filed under Mus musculus [5], 6.1 µM. In addition, in the assay listed under Mus musculus [12], the Control came out at 13%.
